Source: ChEMBL document CHEMBL3228032, “Aryloxyalkyloxy- and aralkyloxy-4-hydroxy-3-nitrocoumarins which inhibit histamine release in the rat and also antagonize the effects of a slow reacting substance of anaphylaxis” (J Med Chem, 1979)

test system: Rattus norvegicus; test: Antiallergic activity against ip dosed passive peritoneal anaphylaxis rat model assessed as inhibition of histamine release in peritoneal fluid administered 30s prior to ovalbumin challenge measured per rat after 5 mins; assay type: functional; details: not given
Outline: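 Rat anti-ovalbumin antiserum raised with Bordetella pertussis vaccine adjuvant; rats given 2 mL of 1:5 antiserum ip. 2 h later, Pontamine Sky Blue iv, then compound in 1 mL saline ip (saline controls), groups of 5–7, randomized. Challenge 30 s later ip with 5 mL Tyrode containing heparin 50 μg/mL and ovalbumin 0.4 mg/mL. Peritoneal fluid collected at 5 min for histamine. Dose reducing histamine to 50% of controls from log dose-response line, 95% confidence limits.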

| SMILES | ED50 |
| --- | --- |
| O=C([O-])c1cc(=O)c2c(OCC(O)COc3cccc4oc(C(=O)[O-])cc(=O)c34)cccc2o1.[Na+].[Na+] [CROMOLYN SODIUM] | 5.2 nM |
| CCCc1c(OCC(O)COc2ccc3c(O)c([N+](=O)[O-])c(=O)oc3c2CCC)ccc(C(C)=O)c1O (stereo unspecified) | 6.2 ×10⁻¹⁰ M |
| O=c1oc2cc(OCCCOc3ccccc3)ccc2c(O)c1[N+](=O)[O-] | 2.1 nM |
| CCCc1c(OCCCOc2ccc3c(O)c([N+](=O)[O-])c(=O)oc3c2)ccc(C(C)=O)c1O | 4.8 nM |
| CCCc1c(OCC(O)COc2ccc3c(O)c([N+](=O)[O-])c(=O)oc3c2C)ccc(C(C)=O)c1O (stereo unspecified) | 2.4 nM |
| CCCc1c(OCC(O)COc2ccc3c(O)c([N+](=O)[O-])c(=O)oc3c2)ccc(C(C)=O)c1O (stereo unspecified) | 6.5 ×10⁻¹⁰ M |
| CCCc1cc(F)ccc1OCC(O)COc1ccc2c(O)c([N+](=O)[O-])c(=O)oc2c1 (stereo unspecified) | 1.7 nM |
| CCCc1c(OCC(O)COc2ccc3c(=O)cc(C(=O)O)oc3c2CCC)ccc(C(C)=O)c1O (stereo unspecified) [FPL-55712] | 3.2 ×10⁻⁸ M |
| CCCc1ccccc1OCC(O)COc1ccc2c(O)c([N+](=O)[O-])c(=O)oc2c1 (stereo unspecified) | 1.1 nM |

test system: Ileum; test: Antagonism of slow reacting substance of anaphylaxis-induced effect in guinea pig ileum; assay type: functional, tissue-based; details: Cavia porcellus
Outline: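 SRS-A standard: heated supernatant of pooled rat peritoneal fluid taken 5 min after antigen challenge in passive peritoneal anaphylaxis. Assayed on isolated terminal guinea pig ileum in 4 mL Tyrode's with atropine 5 × 10⁻⁷ M and mepyramine maleate 10⁻⁶ M. Antagonist in water added 30 s before a submaximal SRS-A dose. At least three concentrations, more than one ileum. Bath concentration for 50% inhibition taken from log concentration-inhibition curve, by eye or best-fit line with 95% confidence limits.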

| IC50 | SMILES |
| --- | --- |
| > 20 µM | CC(=O)c1ccc(OCC(O)COc2ccc3c(O)c([N+](=O)[O-])c(=O)oc3c2)cc1O (stereo unspecified) |
| 0.5 µM | CC(=O)c1ccc(OCC(O)COc2ccc3c(O)c([N+](=O)[O-])c(=O)oc3c2)c(C)c1O (stereo unspecified) |
| 0.15 µM | CCCc1c(OCC(O)COc2ccc3c(O)c([N+](=O)[O-])c(=O)oc3c2)ccc(C(=O)CC)c1O (stereo unspecified) |
| > 10 µM | O=C(O)c1ccc(OCC(O)COc2ccc3c(O)c([N+](=O)[O-])c(=O)oc3c2)cc1 (stereo unspecified) |
| 0.16 µM | CC(C)c1ccccc1OCC(O)COc1ccc2c(O)c([N+](=O)[O-])c(=O)oc2c1 (stereo unspecified) |
| 12 µM | O=c1oc2cc(OCC(O)COc3ccccc3)ccc2c(O)c1[N+](=O)[O-] (stereo unspecified) |
| > 10 µM | O=c1oc2cc(OCCOc3ccccc3)ccc2c(O)c1[N+](=O)[O-] |
| 1.5 µM | O=c1oc2cc(OCc3ccccc3)ccc2c(O)c1[N+](=O)[O-] |
| 1.6 µM | O=c1oc2cc(OCCCOc3ccccc3)ccc2c(O)c1[N+](=O)[O-] |
| 4.4 µM | Cc1cccc(OCCCOc2ccc3c(O)c([N+](=O)[O-])c(=O)oc3c2)c1 |
| 4.4 µM | O=c1oc2cc(OCCc3ccccc3)ccc2c(O)c1[N+](=O)[O-] |
| 0.59 µM | Cc1ccccc1OCCCOc1ccc2c(O)c([N+](=O)[O-])c(=O)oc2c1 |
| > 10 µM | CCc1cc2c(O)c([N+](=O)[O-])c(=O)oc2cc1OCCCOc1ccccc1 |
| 0.7 µM | CCCc1cc(C(C)=O)ccc1OCC(O)COc1ccc2c(O)c([N+](=O)[O-])c(=O)oc2c1 (stereo unspecified) |
| 0.08 µM | CCCc1c(OCC(O)COc2ccc3c(O)c([N+](=O)[O-])c(=O)oc3c2)ccc(C(C)=O)c1O (stereo unspecified) |
| 0.14 µM | CCCc1cc(F)ccc1OCC(O)COc1ccc2c(O)c([N+](=O)[O-])c(=O)oc2c1 (stereo unspecified) |
| 2.7 µM | CCc1ccccc1OCC(O)COc1ccc2c(O)c([N+](=O)[O-])c(=O)oc2c1 (stereo unspecified) |
| 3.6 µM | O=c1oc2cc(OCCCCOc3ccccc3)ccc2c(O)c1[N+](=O)[O-] |
| 4.5 µM | O=c1oc2cc(OCCCCc3ccccc3)ccc2c(O)c1[N+](=O)[O-] |
| 7.8 µM | O=c1oc2cc(OCCCc3ccccc3)ccc2c(O)c1[N+](=O)[O-] |
| 3.5 µM | CCc1cc(C(C)=O)c(O)cc1OCC(O)COc1ccc2c(O)c([N+](=O)[O-])c(=O)oc2c1 (stereo unspecified) |
| 8.4 µM | O=c1oc2cc(OCCCCCOc3ccccc3)ccc2c(O)c1[N+](=O)[O-] |
| 0.11 µM | CCCc1ccccc1OCC(O)COc1ccc2c(O)c([N+](=O)[O-])c(=O)oc2c1 (stereo unspecified) |

Further lines, the molecule ahead of its results:

| SMILES | IC50 |
| --- | --- |
| O=c1oc2cc(OCCCOc3ccc4c(c3)CCCC4)ccc2c(O)c1[N+](=O)[O-] | > 2 µM |
| O=c1oc2cc(OCCCCc3ccc(Cl)cc3)ccc2c(O)c1[N+](=O)[O-] | 3.8 µM |
| O=c1oc2ccc(OCCCCCOc3ccccc3)cc2c(O)c1[N+](=O)[O-] | 2 µM |
| O=c1oc2cc(OCCCOc3ccc(-c4ccccc4)cc3)ccc2c(O)c1[N+](=O)[O-] | > 20 µM |
| CC(=O)c1ccc(OCCCOc2ccc3c(O)c([N+](=O)[O-])c(=O)oc3c2)cc1 | 6.1 µM |
| Cc1ccc(CCCCOc2ccc3c(O)c([N+](=O)[O-])c(=O)oc3c2)cc1 | 2.5 µM |
| O=c1oc2ccc(OCCc3ccccc3)cc2c(O)c1[N+](=O)[O-] | 18 µM |
| CCCc1c(OCC(O)COc2ccc3c(O)c([N+](=O)[O-])c(=O)oc3c2CC)ccc(C(C)=O)c1O (stereo unspecified) | 0.05 µM |
| O=c1oc2ccc(OCc3ccccc3)cc2c(O)c1[N+](=O)[O-] | 22 µM |
| Cc1ccc(OCCCOc2ccc3c(O)c([N+](=O)[O-])c(=O)oc3c2)c([N+](=O)[O-])c1 | > 10 µM |
| CCCc1c(OCC(O)COc2ccc3c(O)c([N+](=O)[O-])c(=O)oc3c2CCC)ccc(C(C)=O)c1O (stereo unspecified) | 0.2 µM |
| O=c1oc2cccc(OCCCCOc3ccccc3)c2c(O)c1[N+](=O)[O-] | > 10 µM |
| Cc1cc(OCCCOc2ccccc2)cc2oc(=O)c([N+](=O)[O-])c(O)c12 | 5.2 µM |
| O=c1oc2c(OCCCOc3ccccc3)cccc2c(O)c1[N+](=O)[O-] | > 20 µM |
| O=c1oc2cccc(OCCCOc3ccccc3)c2c(O)c1[N+](=O)[O-] | 18 µM |
| O=c1oc2ccc(OCCCc3ccccc3)cc2c(O)c1[N+](=O)[O-] | 5.5 µM |
| CCCc1c(O)c(C(C)=O)cc([N+](=O)[O-])c1OCC(O)COc1ccc2c(O)c([N+](=O)[O-])c(=O)oc2c1C (stereo unspecified) | 1.6 µM |

| SMILES | IC50 |
| --- | --- |
| CCCc1c(OCCCOc2ccc3c(O)c([N+](=O)[O-])c(=O)oc3c2)ccc(C(C)=O)c1O | 0.1 µM |
| CCCc1c(OCC(O)COc2ccc3c(O)c([N+](=O)[O-])c(=O)oc3c2C)ccc(C(C)=O)c1O (stereo unspecified) | 0.025 µM |
| O=c1oc2ccc(OCCCCCCOc3ccccc3)cc2c(O)c1[N+](=O)[O-] | 0.78 µM |
| O=c1oc2cc(OCCCOc3ccc(F)cc3)ccc2c(O)c1[N+](=O)[O-] | 1 µM |
| O=c1oc2ccc(OCCOc3ccccc3)cc2c(O)c1[N+](=O)[O-] | 17 µM |
| COc1ccc(OCCCOc2ccc3c(O)c([N+](=O)[O-])c(=O)oc3c2)cc1 | > 4 µM |
| O=c1oc2ccc(OCCCOc3ccccc3)cc2c(O)c1[N+](=O)[O-] | 2.3 µM |
| CC(=O)c1ccc(OCCCOc2ccc3c(O)c([N+](=O)[O-])c(=O)oc3c2)cc1O | 2.8 µM |
| O=C(O)c1ccc(OCCCOc2ccc3c(O)c([N+](=O)[O-])c(=O)oc3c2)cc1 | > 20 µM |
| COC(=O)c1ccc(OCCCOc2ccc3c(O)c([N+](=O)[O-])c(=O)oc3c2)cc1 | > 10 µM |
| O=c1oc2cccc(OCCCc3ccccc3)c2c(O)c1[N+](=O)[O-] | > 20 µM |
| O=c1oc2cc(OCCCCCCOc3ccccc3)ccc2c(O)c1[N+](=O)[O-] | > 20 µM |
| CCCc1c(OCCCOc2ccccc2)ccc2c(O)c([N+](=O)[O-])c(=O)oc12 | 0.54 µM |
| N#Cc1ccc(OCCCOc2ccc3c(O)c([N+](=O)[O-])c(=O)oc3c2)cc1 | > 10 µM |
| CCCc1c(OCC(O)COc2ccc3c(=O)cc(C(=O)O)oc3c2CCC)ccc(C(C)=O)c1O (stereo unspecified) [FPL-55712] | 0.17 µM |
| Cc1ccc(OCCCOc2ccc3c(O)c([N+](=O)[O-])c(=O)oc3c2)cc1 | 4.5 µM |
| O=c1oc2cc(OCCCOc3ccc(Cl)cc3)ccc2c(O)c1[N+](=O)[O-] | 4 µM |
